Results taken from PMC3217166 (Toxicology in vitro : an international journal published in …, 2011).
≈ marks a conversion by molar mass, not a printed value. Where “and” joins values, the source holds several entries; their conditions need not be identical. Equal entries are not always repeated. Where two headings read alike, the source gives them in different places.

Tests used:
Type in all cases: cell-based, Human
[1] = system: TK6 cells; assay: Generation of reactive oxygen species; conditions: for level of ROS generated: DEHP 234μM, MEHP 196μM (IC50's), cisplatin 13uM
[2] = system: TK6 cells; assay: Cell viability / IC50 by trypan blue exclusion; conditions: for IC50 (cell viability): same value expressed in mg/L
Outline: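 TK6 lymphoblasts were grown in RPMI 1640 with 10% FBS at 37°C, 5% CO2, and subcultured at 1×10^6 cells per 3.5 mL to keep exponential growth. Cells were exposed for 24, 48 or 72 h to test compound at 10–500 μM ([…]). Viability was counted by trypan blue exclusion on an automated cell counter, and the 50% inhibitory concentration was read from the viability curves.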

[3] = system: TK6 cells; conditions: DEHP 234μM, MEHP 196μM (IC50's), valinomycin 11 uM
[4] = system: caspases 3 and 7 in TK6 cells; assay: Activation of caspases 3 and 7
[5] = read-out: IC50 (cell viability), 24 hours of exposure
[6] = read-out: IC50 (cell viability), 48 hours of exposure
[7] = read-out: IC50 (cell viability), 72 hours of exposure
[8] = 24 hours exposure, DEHP and MEHP at IC50's, staurosporine 1 uM
[9] = 48 hours exposure, DEHP 234μM, MEHP 196μM (IC50's), staurosporine 1μM

| Compound | level of ROS generated ([1]; 24 hours exposure) | level of ROS generated ([1]; 48 hours exposure) | IC50 (cell viability) ([2]; 48 hours of exposure) | IC50 (cell viability) ([2]; 72 hours of exposure) | IC50 [2, 5] | IC50 [2, 6] | IC50 [2, 7] | mitochondrial membrane permeability ([3]; 24 hours exposure) | mitochondrial membrane permeability ([3]; 48 hours exposure) | caspases 3 and 7 activation [4, 8] | caspases 3 and 7 activation [4, 9] | ROS production relative to the parent DEHP ([1]; comparison among phthalates at IC50 doses) |
| --- | --- | --- | --- | --- | --- | --- | --- | --- | --- | --- | --- | --- |
| N.N.[Cl][Pt][Cl] [Cisplatin, cis-diammineplatinum (II) dichloride, reference compound] | 1348.85 FSU | 1575.35 FSU | – | – | – | – | – | – | – | – | – | – |
| CCCCC(CC)COC(=O)c1ccccc1C(=O)OCC(CC)CCCC (centres unmarked) [DEHP, diethylhexyl phthalate] | 458.54 FSU | 793.27 FSU | 91.4 µg/mL (≈ 234 µM) | 39.06 µg/mL (≈ 100 µM) | ~250 µM and 250 µM | 234 µM | 100 µM | 1100.85 FSU | 2505.58 FSU | 122.13 FSU | 1406.94 FSU | – |
| CCCCC(CC)COC(=O)c1ccccc1C(=O)O (centres unmarked) [MEHP, monoethylhexyl phthalate] | 816.53 FSU | 1518.75 FSU | 54.55 µg/mL (≈ 196 µM) | 22.27 µg/mL (≈ 80 µM) | 250 µM | 196 µM | 80 µM | 1630.94 FSU | 2210.09 FSU | 292.80 FSU | 1209.72 FSU | twice as much |
| CN[C@@H]1C[C@H]2O[C@@](C)([C@@H]1OC)n1c3ccccc3c3c4c(c5c6ccccc6n2c5c31)C(=O)NC4 [Staurosporine, reference compound] | – | – | – | – | – | – | – | – | – | 1390.92 FSU | 1322.55 FSU | – |
| CC(C)[C@@H]1NC(=O)[C@H](C)OC(=O)[C@@H](C(C)C)NC(=O)[C@@H](C(C)C)OC(=O)[C@H](C(C)C)NC(=O)[C@H](C)OC(=O)[C@@H](C(C)C)NC(=O)[C@@H](C(C)C)OC(=O)[C@H](C(C)C)NC(=O)[C@H](C)OC(=O)[C@@H](C(C)C)NC(=O)[C@@H](C(C)C)OC1=O [valinomycin, Valinomycin, reference compound] | – | – | – | – | – | – | – | 1079.18 FSU | 2327.65 FSU | – | – | – |
